Assay outcomes (PubChem BioAssay)
ABHD4 inh: ABHD4 (mouse) inhibition, primary FP screen; AID 720543; purified mABHD4, FP-Rh probe fluorescence polarization; inhibition, % at 8.92 µM; 370,000 tested, 0.54% active; Q8VD66;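 active = inhibition exceeding the mean over every tested compound plus 3 SD, cut at about 30% in these data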
Target sequence (Q8VD66 whole entry, looked up): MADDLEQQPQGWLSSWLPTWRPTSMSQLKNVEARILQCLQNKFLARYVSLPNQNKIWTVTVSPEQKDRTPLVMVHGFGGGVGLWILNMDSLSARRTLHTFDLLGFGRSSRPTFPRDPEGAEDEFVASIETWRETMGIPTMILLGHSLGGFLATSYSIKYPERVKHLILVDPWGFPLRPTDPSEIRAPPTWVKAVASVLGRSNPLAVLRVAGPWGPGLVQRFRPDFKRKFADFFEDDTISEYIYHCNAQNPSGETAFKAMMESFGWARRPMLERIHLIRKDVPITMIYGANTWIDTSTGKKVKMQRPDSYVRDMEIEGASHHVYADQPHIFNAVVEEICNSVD
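Material: mouse ABHD4 enzyme, wild type; Benchmarks: S159A mutant high control, sample median low control; Buffer or medium: HEPES pH 7.0, NaCl, Pluronic buffer; Signal: fluorescence polarization; Read-out: percent inhibition of probe binding, normalized to plate controls; Timing: pre-incubation 45 min, probe exposure 60 min, at 25 °C; Dosing: 8.92 µM, single dose.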
SIAE inh: inhibitors of human sialic acid acetylesterase SIAE; Q9HAT2; SIAE FP-Rh probe binding, fluorescence polarization; inhibition, % at 9.66 µM; 370,000 tested, 0.69% active;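 active = inhibition above a cutoff: mean of compounds within the control limits plus 3 SD of those, cut at about 17% in these data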
PRMT1 FP inh: inhibitors of human PRMT1; Q99873; recombinant PRMT1, activity-based probe fluorescence polarization; inhibition, % at 2.79 µM; 370,000 tested, 1.3% active;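 active = inhibition above about 21% made by adding two undisclosed values, limit read from the data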
TCR-CD3 inh: inhibitors of human TCR-CD3 interaction. AID 651800. 360,000 tested, 0.37% active. inhibition, % at 9.4 µM. TAMRA-labeled TCR probe fluorescence, biochemical; in the data active = inhibition above about 19%;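 note: recombinant mutant TCR 2C K166C tagged with TAMRA read by polarization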
rCAG binder: molecules binding r(CAG) RNA repeats; r(CAG) RNA repeat, TO-PRO-1 dye displacement fluorescence; inhibition, % at 3 µM; 370,000 tested, 1.3% active;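 active = inhibition above the plate cutoff, the mean of all test compounds on that plate plus 3 SD, cut at about 35% in these data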;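 note: higher means more dye released from RNA so lower well fluorescence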
rCAG binder conf: r(CAG) RNA repeat binding, confirmation; inhibition, % at 3 µM; AID 652065; shares compounds with rCAG binder; TO-PRO-1 dye displacement fluorescence; 4,300 tested, 70% active;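 active = inhibition above a per-plate cutoff, the mean inhibition of sample wells plus 3 SD, cut at about 35% in these data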;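 note: loss of TO-PRO-1 fluorescence as compound displaces dye from 1x1 AA loop RNA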
DNA CAG counter: counter-screen for rCAG RNA binders: DNA CAG dye complex inhibitors. shares compounds with rCAG binder. d(CAG) DNA oligo TO-PRO-1 dye displacement, fluorescence. inhibition, % at 3 µM. 4,300 tested, 94% active. AID 652068;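 active = inhibition above its plate's cutoff, the mean test-well inhibition plus 3 SD, cut at about 4.8% in these data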;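 note: hits displace the dye from DNA and so lower well fluorescence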
dCAG dye DR: counter-screen for rCAG binders: inhibitors of DNA CAG TO-PRO-1 complex; shares compounds with rCAG binder; DNA CAG/GTC duplex TO-PRO-1 dye displacement fluorescence; IC50, µM; 250 tested, 20% active; AID 686960; in the data active = IC50 below about 10 µM
Hits are given with their value; 0 = inactive; - = no result shown. A selection: hits, their analogues and other compounds. The true share with any hit is near 3.3%.

SMILES	ABHD4 inh	SIAE inh	PRMT1 FP inh	TCR-CD3 inh	rCAG binder	rCAG binder conf	DNA CAG counter	others
C=CCN1[C@H](C#N)[C@@H](c2ccc(C#Cc3cccnc3)cc2)[C@H]1CO	0	0	0	-	0	-	-
c1ccc(Nc2ccccn2)cc1	0	0	0	0	0	-	-
Cc1ccc(S(=O)(=O)NC(=O)C2(C)CCN2C(=O)CCc2ccc(Cl)cc2Cl)cc1 (stereo unspecified)	0	0	0	0	51	0	6.0
Cc1c(Cc2ccccc2)c(=O)oc2cc(O)ccc12	0	0	0	0	0	-	-
O=C(Nc1ccccc1C(=O)O)c1cc(S(=O)(=O)NCc2ccccc2)ccc1Cl	0	0	0	0	49	39	6.5
COc1cc(C=Nn2c(-c3n[nH]c4c3CCC4)n[nH]c2=S)ccc1OCc1ccccc1	0	0	0	-	0	-	-
O=C(CSc1nnc(COc2ccc(Cl)cc2)n1Cc1ccco1)Nc1ccc2c(c1)OCO2	0	0	0	-	0	-	-
CCCCC[C@@H]1C=C(C(=O)O)[C@H](c2ccc(Br)cc2)N1S(=O)(=O)c1ccc(C)cc1	0	0	0	0	80	69	31
COc1ccc(Cl)cc1NC(=O)CSc1nc(-c2ccccc2)cc(=O)[nH]1	0	0	0	0	43	68	30
O=C(COc1ccccc1/C=C1\SC(=O)NC1=O)Nc1ccccc1	0	0	0	0	35	48	15
CN=C1SC(CC(=O)NCCc2ccc(OC)c(OC)c2)C(=O)N1C (stereo unspecified)	0	0	0	0	0	-	-
COC(=O)c1c(NC(=O)/C=C/C(=O)O)sc(C)c1-c1ccc(C(C)C)cc1	0	0	0	0	51.9	51.3	15.8
O=C(Cc1cccs1)NC1CCCCN(Cc2cccc(Cl)c2)C1=O (stereo unspecified)	0	0	0	-	0	-	-
Cc1ccccc1S(=O)(=O)NC(=O)C1(C)CCN1C(=O)CC(c1ccccc1)c1ccccc1 (stereo unspecified)	0	0	0	0	47	0	7.0
Cc1cc(=O)[nH]c(SCC(=O)Nc2ccc(F)cc2)c1C#N	0	0	0	0	0	-	-
CC1(C(=O)NS(=O)(=O)c2ccccc2)CCN1C(=O)CC(c1ccccc1)c1ccccc1 (stereo unspecified)	0	0	0	0	0	-	-
CN1C(=O)NC(c2ccccc2)C2=C1CN(c1cccc(C(F)(F)F)c1)C2=O (stereo unspecified)	0	0	0	0	48.7	0	0
NNC(=O)c1cc(NS(=O)(=O)c2cccs2)cc(NS(=O)(=O)c2cccs2)c1	0	0	0	0	41.9	0	4.7
COc1ccc(CN(C)S(=O)(=O)c2nnc(NC(=O)c3cccc(F)c3)s2)cc1OC	0	0	0	0	57	60	24
Cc1ccc(S(=O)(=O)NC(=O)C2(C)CCN2C(=O)Cc2ccc(-c3ccccc3)cc2)cc1 (stereo unspecified)	0	0	0	0	58.5	52.8	15.1
CC(=O)c1sc(Nc2nc3ccc(F)cc3s2)nc1C	0	0	0	0	36	0	8.0
CC1(C(=O)NS(=O)(=O)c2ccc(C#N)cc2)CCN1C(=O)c1ccccc1CCc1ccccc1 (stereo unspecified)	0	0	0	0	48	45	11
CC(C)C[C@H]1COc2cc(Br)ccc2S(=O)(=O)N1Cc1cn(Cc2ccco2)nn1	0	0	0	-	0	-	-
CCOC(=O)c1ccc(S(=O)(=O)Nc2nc3cc(S(=O)(=O)NC4=NCCCCC4)ccc3s2)cc1	0	0	41	0	59	56	23
Cc1ccc(-c2csc(NC(=O)c3ccccc3Cl)c2C(=O)O)cc1	0	0	0	0	46	0	7.5
SMILES	ABHD4 inh	SIAE inh	PRMT1 FP inh	TCR-CD3 inh	rCAG binder	rCAG binder conf	DNA CAG counter	others
Cc1ccc(Oc2ccc(NS(=O)(=O)c3cccc(C(=O)O)c3)cc2)cc1	0	0	0	0	38.0	38.4	10.4
O=C(NCC(c1cccs1)N1CCOCC1)c1ccccc1NS(=O)(=O)c1cccc([N+](=O)[O-])c1 (stereo unspecified)	0	0	0	0	48.1	39.6	11.0
C/C(=N/NC(=O)c1sc(NS(=O)(=O)c2ccccc2)nc1C)c1ccccc1	0	0	0	0	58	0	7.1
CC(=O)N1c2ccc(S(=O)(=O)NCCc3ccc(Cl)cc3)cc2CC1C (stereo unspecified)	0	0	0	0	0	-	-
O=C(NCc1ccco1)c1ccccc1NS(=O)(=O)c1ccc(Cl)s1	0	0	0	0	0	-	-
COc1ccc(Cc2n[nH]c(=S)n2NC(=O)Nc2ccc(Cl)c(Cl)c2)cc1	0	0	0	0	63	37	15
Cc1ccc(-c2cc(C(=O)NN=Cc3cccc(Oc4ccccc4)c3)[nH]n2)cc1C	0	0	0	-	0	-	-
CCOc1ccc(NC(=NCc2ccc3c(c2)OCO3)SC2CC(=O)N(c3ccc(C(=O)O)cc3)C2=O)cc1 (stereo unspecified)	0	0	0	0	78.3	84.8	54.3
O=[N+]([O-])c1cc(C(F)(F)F)cc([N+](=O)[O-])c1NCCNC(=S)Nc1ccc(Cl)c(Cl)c1	0	0	0	0	36	0	6.6
Oc1c(/C=C/C=C/C=Nc2ccccc2)sc(=S)n1Cc1ccccc1	0	0	0	0	45.7	38.4	19.8
COc1cccc(N2CCN(CC(=O)N(C)Cc3ccccc3Cl)CC2)c1	0	0	0	-	0	-	-
O=C(O)c1ccc(-c2cccc([N+](=O)[O-])c2)o1	0	0	0	0	0	-	-
CCN(CC)C(=O)CSc1nc2nc(C)cc(C)c2c(=O)[nH]1	0	0	0	0	0	-	-
Cc1cccc(OCCCC(=O)Nc2ccc(S(=O)(=O)Nc3nccs3)cc2)c1C	0	0	0	0	59	49	17
COc1ccc(CCN(Cc2cccs2)S(=O)(=O)c2ccc(C)c(C)c2)cc1OC	0	0	0	-	0	-	-
Clc1ccc(-c2nc3ccc(Br)cn3c2Cc2ccsc2)cc1	0	0	0	0	42.8	0	7.8
CCS(=O)(=O)Nc1ccc2c(c1)C(=O)N(C)[C@@H]1CC[C@H](CC(=O)OC)O[C@H]1CO2	0	0	0	-	0	-	-
O=C(O)c1[nH]c2ccc(Cl)cc2c1CCN1C(=O)c2ccccc2C1=O	0	0	0	0	50.2	0	6.3
c1ccc(CN2CCN(c3ncnc4sccc34)CC2)cc1	0	0	0	-	-	-	-
COP(=O)(CC(=O)OC(C)(C)C)C(CC(C)C)NC(=O)OCc1ccccc1 (stereo unspecified)	0	0	0	-	0	-	-
NC(c1ccccc1)c1csc(NC(=O)Nc2cccc(Cl)c2)n1 (stereo unspecified)	0	0	0	0	48	37	17
CCCC[C@@H]1C=C(C(=O)O)[C@H](c2ccc3c(c2)OCO3)N1S(=O)(=O)c1ccc(C)cc1	0	0	0	0	45	39	11
O=C(OC12CCCN(C1)/C(=C/c1ccccc1)C2)C1CCCC1 (stereo unspecified)	0	0	0	-	0	-	-
Cc1ccccc1Cn1cc(CN2[C@@H](CC(C)C)COc3cc(Br)ccc3S2(=O)=O)nn1	0	0	0	-	0	-	-
